Test results taken from ChEMBL document CHEMBL1146375, “Synthetic studies on novel benzimidazolopeptides with antimicrobial, cytotoxic and anthelmintic potential” (2007).
Converted amounts (≈) assume the structure as drawn. Residues, ends and D or L forms follow the SMILES beside them. *: point of attachment. X1 = Cc1cc2nc(-c3ccc(O)c(C(=O)*)c3)[nH]c2cc1C

Columns and labels:
[1] = Growth inhibition of DLA cells at 3.91 ug/mL after 3 hrs; assay type: functional; conditions: Mus musculus
Method in brief: (§1)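 DLA and EAC cells passaged intraperitoneally in albino mice, harvested after 15–20 days and adjusted to 1 × 10⁶ cells/mL. Dilutions in Dulbecco's medium (500–31.25, some down to 3.91 µg/mL; 5-FU reference) mixed 1:1 with cells and held 3 h at 37 °C. Trypan blue exclusion gave % growth inhibition; CTC50 by graphical extrapolation.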

[2] = Growth inhibition of EAC cells at 7.81 ug/mL after 3 hrs; assay type: functional; conditions: Mus musculus, Ehrlich; method in brief: as §1
[3] = Growth inhibition of EAC cells at 500 ug/mL after 3 hrs; assay type: functional; conditions: Mus musculus, Ehrlich; method in brief: as §1
[4] = Growth inhibition of DLA cells at 15.63 ug/mL after 3 hrs; assay type: functional; conditions: Mus musculus; method in brief: as §1
[5] = Growth inhibition of EAC cells at 15.63 ug/mL after 3 hrs; assay type: functional; conditions: Mus musculus, Ehrlich; method in brief: as §1
[6] = Growth inhibition of DLA cells at 62.5 ug/mL after 3 hrs; assay type: functional; conditions: Mus musculus; method in brief: as §1
[7] = Growth inhibition of DLA cells after 3 hrs; assay type: functional; conditions: Mus musculus; method in brief: as §1
[8] = Growth inhibition of DLA cells at 31.25 ug/mL after 3 hrs; assay type: functional; conditions: Mus musculus; method in brief: as §1
[9] = Growth inhibition of EAC cells after 3 hrs; assay type: functional; conditions: Mus musculus, Ehrlich; method in brief: as §1
[10] = Growth inhibition of DLA cells at 7.81 ug/mL after 3 hrs; assay type: functional; conditions: Mus musculus; method in brief: as §1
[11] = Growth inhibition of EAC cells at 3.91 ug/mL after 3 hrs; assay type: functional; conditions: Mus musculus, Ehrlich; method in brief: as §1
[12] = Growth inhibition of EAC cells at 250 ug/mL after 3 hrs; assay type: functional; conditions: Mus musculus, Ehrlich; method in brief: as §1
Bacillus subtilis [13] = test: Antibacterial activity against Bacillus subtilis NCIM 2063 after 18 hrs by disc diffusion method; assay type: functional
Method in brief: (§2)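 Modified Kirby-Bauer disc diffusion. Plates inoculated with spore suspension (about 6 × 10⁴ spores mL^-1). Sterile 6 mm paper discs carried test samples at 10 mg mL^-1; ciprofloxacin disc as reference, DMF disc as negative control. Plates held 18 h at 37 °C. Inhibition zone diameters (mm) averaged over triplicate sets.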

Eudrilus [14] = test: Anthelmintic activity against Eudrilus sp. assessed as mean paralyzing time; assay type: functional
Method in brief: (§3)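 Earthworms exposed to test suspensions at 2 mg mL^-1 (0.2% w/v), made by triturating compound with Tween 80 (0.5%) and distilled water, then mechanically stirred 30 min. Mebendazole suspension prepared alike as reference. Paralysis and death times recorded; death confirmed by no movement in 50 °C water. Means from triplicate sets.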

Pontoscolex corethrurus [15] = test: Anthelmintic activity against Pontoscolex corethrurus ICARBC 408 assessed as mean death time; assay type: functional
Method in brief: (§4)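 Earthworms exposed to test suspensions at 2 mg mL−1, prepared by triturating compound with Tween 80 (0.5%) and distilled water, stirring 30 min, then diluting to 0.2% w/v. Mebendazole suspension was made the same way. Death was confirmed by moving worms into 50 °C warm water and looking for movement. Mean death time (min) taken from triplicate sets.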

Trichophyton benhamiae [16] = test: Antifungal activity against Trichophyton mentagrophytes MUCC 665 after 48 hrs by disc diffusion method; assay type: functional, Arthroderma benhamiae
Method in brief: (§5)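 Agar well diffusion on plates inoculated with spore suspension in normal saline from cultures on Sabouraud's broth. Wells punched and loaded with test samples or griseofulvin at 10 mg mL^-1, with DMSO as negative control. Incubated 48 h at 37 °C.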

Eudrilus [17] = test: Anthelmintic activity against Eudrilus sp. assessed as mean death time; assay type: functional; method in brief: as §4
[18] = Growth inhibition of EAC cells at 31.25 ug/mL after 3 hrs; assay type: functional; conditions: Mus musculus, Ehrlich; method in brief: as §1
Escherichia coli [19] = test: Antibacterial activity against Escherichia coli NCIM 2065 after 18 hrs by disc diffusion method; assay type: functional; method in brief: as §2
Bacillus subtilis [20] = test: Antibacterial activity against Bacillus subtilis NCIM 2063 after 18 hrs by tube dilution method; assay type: functional; conditions: NCIM 2063, 18 h
Method in brief: (§6)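 Tube dilution MIC. Stock diluted in sterile broth to seven concentrations from 200 to 3.1 […]. Each tube inoculated with one loopful of test bacterium and incubated 18 h at 37 °C. MIC read from presence or absence of growth.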

Pontoscolex corethrurus [21] = test: Anthelmintic activity against Pontoscolex corethrurus ICARBC 408 assessed as mean paralyzing time; assay type: functional; method in brief: as §3
Candida albicans [22] = test: Antifungal activity against Candida albicans MUCC 29 after 48 hrs by disc diffusion method; assay type: functional; method in brief: as §5
Aspergillus niger = test: Antifungal activity against Aspergillus niger MUCC 177 after 48 hrs by disc diffusion method; assay type: functional; method in brief: as §5
Candida albicans [23] = test: Antifungal activity against Candida albicans MUCC 29 after 48 hrs by tube dilution method; assay type: functional
Method in brief: (§7)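 Tube dilution MIC as for bacteria (seven concentrations, 200–3.1 […]), with DMSO in place of DMF. Tubes inoculated with fungal culture and incubated 48 h at 37 °C. MIC read from presence or absence of growth.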

Staphylococcus aureus [24] = test: Antibacterial activity against Staphylococcus aureus NCIM 2079 after 18 hrs by tube dilution method; assay type: functional; conditions: NCIM 2079, 18 h; method in brief: as §6
Staphylococcus aureus [25] = test: Antibacterial activity against Staphylococcus aureus NCIM 2079 after 18 hrs by disc diffusion method; assay type: functional; method in brief: as §2
Microsporum audouinii [26] = test: Antifungal activity against Microsporum audouinii MUCC 545 after 48 hrs by disc diffusion method; assay type: functional; method in brief: as §5
Escherichia coli [27] = test: Antibacterial activity against Escherichia coli NCIM 2065 after 18 hrs by tube dilution method; assay type: functional; conditions: NCIM 2065, 18 h
[28] = Growth inhibition of EAC cells at 62.5 ug/mL after 3 hrs; assay type: functional; conditions: Mus musculus, Ehrlich; method in brief: as §1
[29] = Anthelmintic activity against Megascoplex konkanensis ICARBC 211 assessed as mean paralyzing time; assay type: functional; method in brief: as §3
Trichophyton benhamiae [30] = test: Antifungal activity against Trichophyton mentagrophytes MUCC 665 after 48 hrs by tube dilution method; assay type: functional, Arthroderma benhamiae; method in brief: as §7
[31] = Anthelmintic activity against Megascoplex konkanensis ICARBC 211 assessed as mean death time; assay type: functional; method in brief: as §3
Pseudomonas aeruginosa [32] = test: Antibacterial activity against Pseudomonas aeruginosa NCIM 2034 after 18 hrs by tube dilution method; assay type: functional; conditions: NCIM 2034, 18 h; method in brief: as §6
Pseudomonas aeruginosa [33] = test: Antibacterial activity against Pseudomonas aeruginosa NCIM 2034 after 18 hrs by disc diffusion method; assay type: functional; method in brief: as §2
Microsporum audouinii [34] = test: Antifungal activity against Microsporum audouinii MUCC 545 after 48 hrs by tube dilution method; assay type: functional; method in brief: as §7

O=c1[nH]cc(F)c(=O)[nH]1 [FLUOROURACIL]
inhibition at 3.91 µg/mL [1]: 42.1%
inhibition at 7.81 µg/mL [2]: 32.1%
inhibition at 500 µg/mL [3]: 100%
inhibition at 15.63 µg/mL [4]: 73.7%
inhibition at 15.63 µg/mL [5]: 60.7%
inhibition at 62.5 µg/mL [6]: 100%
CC50 [7]: 37.4 µM
inhibition at 31.25 µg/mL [8]: 100%
CC50 [9]: 90.5 µM
inhibition at 7.81 µg/mL [10]: 65.8%
inhibition at 3.91 µg/mL [11]: 17.9%
inhibition at 250 µg/mL [12]: 100%

COC(=O)[C@H](Cc1cnc[nH]1)NC(=O)CNC(=O)[C@H](Cc1c[nH]c2ccccc12)NC(=O)CNC(=O)c1cc(-c2nc3cc(C)c(C)cc3[nH]2)ccc1O (X1-GWGH-OMe)
inhibition zone (IZ) (Bacillus subtilis [13]): 12 mm
Time (Eudrilus [14]): 11.06 min
Time (Pontoscolex corethrurus [15]): 26.21 min
inhibition zone (IZ) (Trichophyton benhamiae [16]): 15 mm
inhibition at 3.91 µg/mL [1]: 26.3%
inhibition at 7.81 µg/mL [2]: 35.7%
Time (Eudrilus [17]): 20.94 min
inhibition at 31.25 µg/mL [18]: 71.4%
inhibition zone (IZ) (Escherichia coli [19]): 17 mm
inhibition at 15.63 µg/mL [4]: 55.3%
MIC (Bacillus subtilis [20]): 6 µg/mL (≈ 8.18 µM)
Time (Pontoscolex corethrurus [21]): 14.34 min
inhibition at 15.63 µg/mL [5]: 53.6%
inhibition zone (IZ) (Candida albicans [22]): 17 mm
inhibition at 62.5 µg/mL [6]: 100%
CC50 [7]: 15.3 µM
inhibition zone (IZ) (Aspergillus niger): 15 mm
inhibition at 31.25 µg/mL [8]: 86.8%
MIC (Candida albicans [23]): 6 µg/mL (≈ 8.18 µM)
MIC (Staphylococcus aureus [24]): 12.5 µg/mL (≈ 17 µM)
inhibition zone (IZ) (Staphylococcus aureus [25]): 9 mm
CC50 [9]: 18.9 µM
inhibition at 7.81 µg/mL [10]: 44.7%
inhibition zone (IZ) (Microsporum audouinii [26]): 10 mm
MIC (Escherichia coli [27]): 12.5 µg/mL (≈ 17 µM)
inhibition at 62.5 µg/mL [28]: 100%
TIME [29]: 0.157 h
inhibition at 3.91 µg/mL [11]: 7.14%
MIC (Trichophyton benhamiae [30]): 6 µg/mL (≈ 8.18 µM)
TIME [31]: 0.291 h
MIC (Pseudomonas aeruginosa [32]): 6 µg/mL (≈ 8.18 µM)
inhibition zone (IZ) (Pseudomonas aeruginosa [33]): 23 mm
MIC (Microsporum audouinii [34]): 6 µg/mL (≈ 8.18 µM)
